ChEMBL document CHEMBL5661970 (Cancer Res, 2006)
The source made the active and inactive calls. The calls are words filed in the database; no cut-off is given here.

Tests used:
[1] = Inhibition of IGF-1R phosphorylation in serum starved human HT-29 cells incubated for 1 hr by immunoblotting analysis; format: cell-based
Method in brief: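 Cells starved overnight in basic medium with 0.5% FBS, incubated 1 h with compound or 0.1% DMSO, then stimulated 5 min at 37°C with human recombinant cognate ligand. Receptor immunoprecipitated from lysate and immunoblotted for phosphotyrosine; IC50 by nonlinear regression of percent inhibition, n = 4.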

[2] = Antitumor activity against human CGL-9 cells xenografted in gamma-irradiation induced RH-rnu/rnu athymic rat assessed as tumor growth inhibition at 1.0 mg/kg, po administered once daily for 2 weeks and measured on day 14 relative to control; format: functional; conditions: CGL-9, light or radiation study, 336 h, read-out: TGI
Method in brief: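 Human tumor cells inoculated s.c. in right flank of athymic rats 24 h after whole-body γ-irradiation (7 Gy, Co60); established ~1,500 mm3 tumors excised and 20-30 mg fragments implanted s.c. in irradiated rats. Oral dosing in 0.5% methyl cellulose vehicle from randomization (day 0). Tumor volume measured twice weekly by calipers, (length × width²) × 0.5; TGI% versus vehicle on day 14.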

[3] = test system: CAKI-1; experiment: Antitumor activity against human CAKI-1 cells xenografted in gamma-irradiation induced RH-rnu/rnu athymic rat assessed as tumor growth inhibition at 0.2 mg/kg, po administered once daily for 2 weeks and measured on day 14 relative to control; format: functional; conditions: CAKI-1, light or radiation study, 336 h, read-out: TGI
Method in brief: (§1)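 Rats were γ-irradiated with 7 Gy whole body, and 24 h later received s.c. tumor cells. Fragments (20-30 mg) from ~1,500 mm3 tumors were then implanted s.c. into irradiated athymic rats. Oral dosing at 0.2 or 1 mg/kg or vehicle ran once daily for 2 weeks from day 0. Tumors were measured with calipers twice weekly (length×width²×0.5). TGI% was taken versus vehicle on day 14 (BxPC-3: day 13), with an unpaired t test on RTV.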

[4] = test system: CAKI-1; experiment: Antitumor activity against human CAKI-1 cells xenografted in gamma-irradiation induced RH-rnu/rnu athymic rat assessed as tumor growth inhibition at 1.0 mg/kg, po administered once daily for 2 weeks and measured on day 14 relative to control; format: functional; conditions: CAKI-1, light or radiation study, 336 h, read-out: TGI; method in brief: as §1
[5] = test system: Calu-6; experiment: Antitumor activity against human Calu-6 cells xenografted in RH-rnu/rnu athymic rat assessed as tumor growth inhibition at 0.2 mg/kg, po administered once daily for 6 to 21 days by DCE-MRI analysis; format: functional, organism-based; conditions: time 6-21 day
Method in brief: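 Calu-6 tumor-bearing athymic rats were randomized at 274-287 mm3 and dosed orally at 0.2 or 1.0 mg/kg or vehicle once daily on days 0-13. Tumor growth was followed by T2-weighted MRI at 1.5 T through day 21.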

[6] = Half life in F344/N JcL-rnu athymic rat at 0.04 mg/kg, po measured upto 72 hrs by HPLC-MS/MS analysis; format: ADME, organism-based; conditions: in vivo
Method in brief: (§2)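 Female F344/N JcL-rnu rats, four per group, single p.o. dose suspended in 0.5% methyl cellulose. Tail-vein blood sampled at set times to 72 h. Serum spiked with internal standard, deproteinated with acetonitrile, analysed by HPLC-MS/MS. Parameters derived by noncompartmental analysis.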

[7] = Half life in F344/N JcL-rnu athymic rat at 1 mg/kg, po measured upto 72 hrs by HPLC-MS/MS analysis; format: ADME, organism-based; conditions: in vivo; method in brief: as §2
[8] = Tmax in F344/N JcL-rnu athymic rat at 0.04 mg/kg, po measured upto 72 hrs by HPLC-MS/MS analysis; format: ADME, organism-based; conditions: in vivo; method in brief: as §2
[9] = test system: Calu-6; experiment: Antitumor activity against human Calu-6 cells xenografted in RH-rnu/rnu athymic rat assessed as decrease in capillary permeability in tumor at 1 mg/kg, po measured on day 2 by DCE-MRI analysis relative to control; design: scale not given: the % may be the effect or the level left

SMILES: COc1cc2nccc(Oc3ccc(NC(=O)Nc4cc(C)on4)c(Cl)c3)c2cc1OC [TIVOZANIB]
- IC50 [1]: Not Determined(Insoluble)
- inhibition in vivo at 1 mg/kg [2]: 96.2%
- inhibition in vivo at 0.2 mg/kg [3]: 26.9%
- inhibition in vivo at 1 mg/kg [4]: > 100%
- Activity [5]: Active
- half-life [6]: 9.25 h
- half-life [7]: 8.13 h
- Tmax [8]: 3.63 h
- Activity [9]: 55%
